Data taken from ChEMBL document CHEMBL1143088, “Non-acidic pyrazole EP1 receptor antagonists with in vivo analgesic efficacy” (Bioorg Med Chem Lett, 2008).

Assays:
Rattus norvegicus = assay: Reversal of FCA-induced hypersensitivity in orally dosed rat assessed as reduction in weight bearing administered with DMSO as vehicle; type: functional; conditions: po
Outline: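 The CFA inflammatory pain model used rats dosed orally at 1, 3, 10 and 30 mg/kg in 2% DMSO and 20% Kleptose in water. Weight bearing was the efficacy readout at 1 h post-dose. Blood (seven rats) and brain (two to three rats) were sampled at that time. ED50 was given in mg/kg.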

Brain [1] = assay: Drug uptake in FCA-induced hypersensitivity rat brain at 10 mg/kg, po administered with DMSO as vehicle; type: ADME, organism-based; set-up: dose 10 mg/kg, route oral; conditions: in vivo, read-out: Drug uptake
Outline: (§1)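 CFA inflammatory pain rats dosed orally at 1, 3, 10 and 30 mg/kg in 2% DMSO and 20% Kleptose water; weight-bearing readout and blood/brain samples taken 1 h post-dose. Blood levels mean of seven rats; brain levels mean of two or three rats; Br:Bl average of three rats.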

Brain [2] = assay: Drug uptake in FCA-induced hypersensitivity rat brain at 3 mg/kg, po administered with DMSO as vehicle; type: ADME, organism-based; set-up: dose 3 mg/kg, route oral; conditions: in vivo, read-out: Drug uptake; outline: as §1
Cytochrome P450 2C9 = Cytochrome P450 2C9 (Homo sapiens, UniProt P11712); assay: Inhibition of CYP2C9; type: ADME
Chain of Cytochrome P450 2C9 (P11712 whole entry): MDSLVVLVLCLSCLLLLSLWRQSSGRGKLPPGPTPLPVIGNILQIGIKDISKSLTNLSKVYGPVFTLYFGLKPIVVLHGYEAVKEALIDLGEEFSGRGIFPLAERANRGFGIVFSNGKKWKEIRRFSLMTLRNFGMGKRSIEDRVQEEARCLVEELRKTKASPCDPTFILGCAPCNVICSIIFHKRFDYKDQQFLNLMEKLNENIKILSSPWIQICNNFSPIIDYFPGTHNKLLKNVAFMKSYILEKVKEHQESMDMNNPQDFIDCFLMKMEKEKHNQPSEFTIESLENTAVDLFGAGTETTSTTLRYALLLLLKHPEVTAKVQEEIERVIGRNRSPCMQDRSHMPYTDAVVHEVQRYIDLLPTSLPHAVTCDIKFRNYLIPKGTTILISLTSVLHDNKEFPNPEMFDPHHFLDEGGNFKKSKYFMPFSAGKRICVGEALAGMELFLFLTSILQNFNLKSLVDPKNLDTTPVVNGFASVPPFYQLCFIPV

Blood [3] = assay: Drug uptake in FCA-induced hypersensitivity rat blood at 30 mg/kg, po administered with DMSO as vehicle; type: ADME, organism-based; set-up: dose 30 mg/kg, route oral; conditions: in vivo, read-out: Drug uptake; outline: as §1
[4] = Distribution coefficient, logD at pH 7.4; type: physicochemical; conditions: octanol/water
Outline: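 Distribution coefficient between n-octanol and water buffered to pH 7.4; log10 of ratio of equilibrium concentrations of all species.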

Blood [5] = assay: Drug uptake in FCA-induced hypersensitivity rat blood at 10 mg/kg, po administered with DMSO as vehicle; type: ADME, organism-based; set-up: dose 10 mg/kg, route oral; conditions: in vivo, read-out: Drug uptake; outline: as §1
Cytochrome P450 2D6 = Cytochrome P450 2D6 (Homo sapiens, UniProt P10635); assay: Inhibition of CYP2D6; type: ADME
Chain of Cytochrome P450 2D6 (P10635 whole entry): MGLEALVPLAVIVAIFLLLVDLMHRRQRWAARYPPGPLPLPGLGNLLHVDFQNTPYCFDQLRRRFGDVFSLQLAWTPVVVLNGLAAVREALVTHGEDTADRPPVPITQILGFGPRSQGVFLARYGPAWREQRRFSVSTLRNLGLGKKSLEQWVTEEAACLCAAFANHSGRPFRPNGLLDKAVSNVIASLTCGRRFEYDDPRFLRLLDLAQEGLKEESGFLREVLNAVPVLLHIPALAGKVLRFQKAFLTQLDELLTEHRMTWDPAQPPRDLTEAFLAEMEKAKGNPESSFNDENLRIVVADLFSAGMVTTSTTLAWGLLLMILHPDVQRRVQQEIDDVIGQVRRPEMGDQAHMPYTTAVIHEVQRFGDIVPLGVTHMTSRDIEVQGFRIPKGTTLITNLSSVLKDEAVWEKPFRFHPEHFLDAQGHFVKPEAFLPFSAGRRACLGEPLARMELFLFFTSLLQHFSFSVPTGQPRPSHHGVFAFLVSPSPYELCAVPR

[6] = Clearance in blood in rat at 10 mL/h/kg, iv; type: ADME, organism-based; conditions: whole blood
Outline: (§2)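 Male rats (n = 1 per compound) dosed iv at 10 mL/h/kg over 1 h via femoral vein cannula, target 1 mg free compound/kg, formulated at 0.1 mg/mL in 0.9% saline with 2% DMSO and 10–20% Kleptose (some with a molar equivalent NaOH), filtered before dosing.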

[7] = Half life in rat at 10 mL/h/kg, iv; type: ADME, organism-based; conditions: in vivo; outline: as §2
Brain [8] = assay: Drug uptake in FCA-induced hypersensitivity rat brain at 30 mg/kg, po administered with DMSO as vehicle; type: ADME, organism-based; set-up: dose 30 mg/kg, route oral; conditions: in vivo, read-out: Drug uptake; outline: as §1
[9] = Ratio of drug level in brain to blood in FCA-induced hypersensitivity rat at 3 mg/kg, po administered with DMSO as vehicle; type: ADME, organism-based; set-up: dose 3 mg/kg, route oral; outline: as §1
[10] = Ratio of drug level in brain to blood in FCA-induced hypersensitivity rat at 10 mg/kg, po administered with DMSO as vehicle; type: ADME, organism-based; set-up: dose 10 mg/kg, route oral; outline: as §1
[11] = Ratio of drug level in brain to blood in Sprague-Dawley rat at […], iv; type: ADME, organism-based; set-up: route intravenous
Outline: (§3)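 Male Sprague–Dawley rat given iv infusion over 18 h at 5 mL/kg/h (0.518 mg/kg/h) in 0.9% saline with 2% DMSO, 20% Kleptose. Serial blood samples every 15 min over last hour to confirm steady state; after 18 h blood taken, rat culled, brain homogenized; blood and brain analysed by LC/MS/MS.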

[12] = Volume of distribution at steady state in rat at 10 mL/h/kg, iv; type: ADME, organism-based; conditions: in vivo, read-out: Vdss; outline: as §2
Cytochrome P450 1A2 = molecular target: T1, Cytochrome P450 1A2 (Homo sapiens, UniProt P05177); assay: Inhibition of CYP1A2; type: ADME
T1 sequence (P05177 whole entry): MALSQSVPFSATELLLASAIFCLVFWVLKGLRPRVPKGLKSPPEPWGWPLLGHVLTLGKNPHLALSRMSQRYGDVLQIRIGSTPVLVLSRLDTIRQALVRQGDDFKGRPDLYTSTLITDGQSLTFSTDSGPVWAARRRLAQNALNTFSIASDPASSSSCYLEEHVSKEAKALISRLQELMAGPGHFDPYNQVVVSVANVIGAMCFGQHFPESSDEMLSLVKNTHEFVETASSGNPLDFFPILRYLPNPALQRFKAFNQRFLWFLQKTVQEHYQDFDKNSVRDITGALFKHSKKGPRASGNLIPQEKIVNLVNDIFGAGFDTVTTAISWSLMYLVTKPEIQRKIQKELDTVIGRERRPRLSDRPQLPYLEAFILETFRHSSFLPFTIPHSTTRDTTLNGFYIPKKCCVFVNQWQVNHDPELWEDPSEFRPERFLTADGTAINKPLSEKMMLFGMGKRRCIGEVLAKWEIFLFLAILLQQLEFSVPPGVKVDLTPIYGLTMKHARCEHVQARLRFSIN

Cytochrome P450 3A4 = Cytochrome P450 3A4 (Homo sapiens, UniProt P08684); assay: Inhibition of CYP3A4; type: ADME
Chain of Cytochrome P450 3A4 (P08684 whole entry): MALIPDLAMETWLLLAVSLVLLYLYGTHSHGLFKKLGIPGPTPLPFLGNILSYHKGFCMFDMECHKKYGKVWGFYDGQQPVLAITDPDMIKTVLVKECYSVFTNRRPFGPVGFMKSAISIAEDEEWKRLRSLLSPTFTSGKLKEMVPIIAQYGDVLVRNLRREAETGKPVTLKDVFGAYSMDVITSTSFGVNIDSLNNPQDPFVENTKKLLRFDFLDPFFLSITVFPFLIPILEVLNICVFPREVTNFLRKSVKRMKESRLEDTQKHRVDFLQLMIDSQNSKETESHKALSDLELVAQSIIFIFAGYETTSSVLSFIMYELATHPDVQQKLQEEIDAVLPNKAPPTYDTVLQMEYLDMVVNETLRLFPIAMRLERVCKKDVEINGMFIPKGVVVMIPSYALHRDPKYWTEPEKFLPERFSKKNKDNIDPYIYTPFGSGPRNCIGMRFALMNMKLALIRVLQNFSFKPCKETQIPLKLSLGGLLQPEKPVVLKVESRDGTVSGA

[13] = Ratio of drug level in brain to blood in FCA-induced hypersensitivity rat at 1 mg/kg, po administered with DMSO as vehicle; type: ADME, organism-based; set-up: dose 1 mg/kg, route oral; outline: as §1
[14] = Drug level in Sprague-Dawley rat blood at steady state at […], iv after 18 hrs; type: ADME, organism-based; set-up: route intravenous; conditions: whole blood, read-out: Drug uptake; outline: as §3
[15] = Ratio of drug level in brain to blood in FCA-induced hypersensitivity rat at 30 mg/kg, po administered with DMSO as vehicle; type: ADME, organism-based; set-up: dose 30 mg/kg, route oral; outline: as §1
Brain [16] = assay: Drug uptake in FCA-induced hypersensitivity rat brain at 1 mg/kg, po administered with DMSO as vehicle; type: ADME, organism-based; set-up: dose 1 mg/kg, route oral; conditions: in vivo, read-out: Drug uptake; outline: as §1
[17] = molecular target: T2, Prostaglandin E2 receptor EP1 subtype (Homo sapiens, UniProt P34995); assay: Antagonist activity at PGE2-EP1 receptor assessed as PGE2-induced intracellular calcium mobilization; type: functional, cell-based
T2 sequence (P34995 whole entry): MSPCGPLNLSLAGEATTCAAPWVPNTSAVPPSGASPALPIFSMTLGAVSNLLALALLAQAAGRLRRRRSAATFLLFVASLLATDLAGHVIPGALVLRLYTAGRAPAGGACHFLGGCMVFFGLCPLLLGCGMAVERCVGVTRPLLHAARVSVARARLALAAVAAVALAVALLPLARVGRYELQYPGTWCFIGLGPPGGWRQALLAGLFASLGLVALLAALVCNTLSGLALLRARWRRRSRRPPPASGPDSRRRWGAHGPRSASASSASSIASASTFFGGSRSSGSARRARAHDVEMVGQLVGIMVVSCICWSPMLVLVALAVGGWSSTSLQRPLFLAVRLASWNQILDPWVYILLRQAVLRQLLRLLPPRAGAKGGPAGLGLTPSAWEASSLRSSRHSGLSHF

Blood [18] = assay: Drug uptake in FCA-induced hypersensitivity rat blood at 1 mg/kg, po administered with DMSO as vehicle; type: ADME, organism-based; set-up: dose 1 mg/kg, route oral; conditions: in vivo, read-out: Drug uptake; outline: as §1
[19] = molecular target: T3, Prostaglandin E2 receptor EP3 subtype (Homo sapiens, UniProt P43115); assay: Antagonist activity at PGE2-EP3 receptor assessed as PGE2-induced intracellular calcium mobilization; type: functional, cell-based
T3 sequence (P43115 whole entry): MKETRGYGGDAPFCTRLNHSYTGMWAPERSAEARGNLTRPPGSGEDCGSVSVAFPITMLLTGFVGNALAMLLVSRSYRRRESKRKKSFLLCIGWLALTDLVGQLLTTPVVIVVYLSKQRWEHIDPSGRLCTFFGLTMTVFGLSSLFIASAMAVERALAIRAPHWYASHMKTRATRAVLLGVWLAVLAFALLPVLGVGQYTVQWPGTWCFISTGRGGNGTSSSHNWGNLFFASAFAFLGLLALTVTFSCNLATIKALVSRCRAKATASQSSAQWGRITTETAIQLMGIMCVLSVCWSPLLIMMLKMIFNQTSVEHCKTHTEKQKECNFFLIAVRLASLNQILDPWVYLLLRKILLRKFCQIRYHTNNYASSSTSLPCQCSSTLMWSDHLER

Blood [20] = assay: Drug uptake in FCA-induced hypersensitivity rat blood at 3 mg/kg, po administered with DMSO as vehicle; type: ADME, organism-based; set-up: dose 3 mg/kg, route oral; conditions: in vivo, read-out: Drug uptake; outline: as §1
[21] = Clearance at steady state in Sprague-Dawley rat blood at […], iv after 18 hrs; type: ADME, organism-based; set-up: route intravenous; conditions: whole blood; outline: as §3
[22] = Drug level in Sprague-Dawley rat brain at steady state at […], iv after 18 hrs; type: ADME, organism-based; set-up: route intravenous; conditions: read-out: Drug uptake; outline: as §3
[23] = molecular target: T2, Prostaglandin E2 receptor EP1 subtype; assay: Displacement of [3H]PGE2 from human PGE2-EP1 receptor expressed in CHO-K1 cells; type: cell-based
[24] = molecular target: T2, Prostaglandin E2 receptor EP1 subtype; assay: Antagonist activity at PGE2-EP1 receptor assessed as PGE2-induced response by schild analysis; type: functional; conditions: read-out: pA2 (converted)
Cytochrome P450 2C19 = Cytochrome P450 2C19 (Homo sapiens, UniProt P33261); assay: Inhibition of CYP2C19; type: ADME
Chain of Cytochrome P450 2C19 (P33261 whole entry): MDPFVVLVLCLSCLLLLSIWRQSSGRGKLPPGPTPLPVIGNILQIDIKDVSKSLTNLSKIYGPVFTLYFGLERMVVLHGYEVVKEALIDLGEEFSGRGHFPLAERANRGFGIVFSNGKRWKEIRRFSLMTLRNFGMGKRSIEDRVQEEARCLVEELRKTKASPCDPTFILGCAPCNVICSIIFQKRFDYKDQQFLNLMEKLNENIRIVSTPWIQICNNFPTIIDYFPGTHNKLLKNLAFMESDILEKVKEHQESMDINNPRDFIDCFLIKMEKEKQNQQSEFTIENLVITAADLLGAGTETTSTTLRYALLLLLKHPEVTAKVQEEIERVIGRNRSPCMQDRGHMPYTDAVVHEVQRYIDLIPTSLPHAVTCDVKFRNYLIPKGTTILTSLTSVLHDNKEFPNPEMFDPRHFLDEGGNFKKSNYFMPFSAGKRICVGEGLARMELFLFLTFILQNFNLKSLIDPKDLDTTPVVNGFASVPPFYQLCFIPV

Work on `Cc1cc(NC(=O)OC(C)(C)C)nn1Cc1cc(Cl)ccc1OCc1ccccc1` yielded an ED50 (Rattus norvegicus) of 5.36 mg/kg, a concentration (Brain [1]) of 781 nM and a concentration (Brain [2]) of 473 nM. For the same molecule, the IC50 (Cytochrome P450 2C9) was 16 µM, the concentration (Blood [3]) was 299 nM and the logD [4] was > 3.7. The concentration (Blood [5]) was 302 nM, the IC50 (Cytochrome P450 2D6) was > 100 µM and the clearance [6] was 42 mL/min/kg. For the same molecule, the half-life [7] was 3 h, the concentration (Brain [8]) was 836 nM and the Kp [9] was 2.66. The Kp [10] was 2.26, the Kp [11] was 3.44 and the Vd [12] was 8.6 L/kg. The IC50 (Cytochrome P450 1A2) was > 100 µM, the IC50 (Cytochrome P450 3A4) was > 100 µM and the Kp [13] was 2.66. The concentration at 18 h [14] was 408 nM, the Kp [15] was 2.73 and the concentration (Brain [16]) was 106 nM. For the same molecule, the Ki [17] was 0.0158 µM, the concentration (Blood [18]) was 57 nM and the Ki [19] was > 10 µM. It also gave a concentration (Blood [20]) of 210 nM, a clearance [21] of 54 mL/min/kg and a concentration at 18 h [22] of 1400 nM. The IC50 [23] was 0.0251 µM, the Kb [24] was 0.0501 µM and the IC50 (Cytochrome P450 2C19) was > 100 µM.
